Reference: ChEMBL document CHEMBL3045276, “Synthesis and biological activity of some novel trifluoromethyl-substituted 1,2,4-triazole and bis(1,2,4-triazole) Mannich bases containing piperazine rings” (2010)

Experiments:
Type in all cases: functional
[1] = test system: Echinochloa crus-galli; assay: Herbicidal activity against Echinochloa crus-galli (barnyard grass) assessed as inhibition of seedling growth at 100 ug/mL at 28 degC
In short: (§1)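 Ten barnyardgrass seeds placed in cup over glass beads and filter paper holding 5 mL aqueous test solution (emulsified if needed); germinated 65 h at 28 ± 1 °C under light. Mean above-ground seedling height per cup measured; inhibition percentage derived.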

[2] = test system: Brassica rapa subsp. oleifera; assay: Herbicidal activity against Brassica rapa subsp. oleifera assessed as inhibition of root growth at 10 ug/mL at 28 degC
In short: (§2)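 Rape seeds soaked 4 h in distilled water, then 15 per 6 cm dish on filter paper wetted with 2 mL aqueous test solution (emulsified if needed); germinated 65 h at 28 ± 1 °C in darkness. Mean length of 10 roots per dish measured; percentage inhibition calculated against distilled-water check.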

[3] = test system: Brassica rapa subsp. oleifera; assay: Herbicidal activity against Brassica rapa subsp. oleifera assessed as inhibition of root growth at 100 ug/mL at 28 degC; in short: as §2
[4] = test system: Sclerotinia sclerotiorum; assay: Fungicidal activity against Sclerotinia sclerotiorum in cucumber plant two seed leaves stage assessed as control efficacy from disease indices at 500 ug/mL at 18 to 30 degC and above 80%RH relative to control; conditions: read-out: GI
In short: (§3)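 Cucumber seeds germinated (soaked 2 h in water at 50 °C, kept moist 24 h at 28 °C) and grown in 1:1 vermiculite/peat; two-seed-leaf plants sprayed at 500 μg/mL, then inoculated 2 h later by spraying conidial (C. cassiicola, A. citrullina, P. cubensis), bacterial (P. syringae) or mycelial (S. sclerotiorum) suspension. Held 18-30 °C, >80% RH; four repeats; control efficacy = (CK−PT)/CK×100 from disease indices once untreated plants fully symptomatic.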

[5] = test system: Pseudoperonospora cubensis; assay: Fungicidal activity against Pseudoperonospora cubensis in cucumber plant two seed leaves stage assessed as control efficacy from disease indices at 500 ug/mL at 18 to 30 degC and above 80%RH relative to control; conditions: read-out: GI; in short: as §3
[6] = test system: Ascochyta; assay: Fungicidal activity against Ascochyta […] in cucumber plant two seed leaves stage assessed as control efficacy from disease indices at 500 ug/mL at 18 to 30 degC and above 80%RH relative to control; conditions: read-out: GI; in short: as §3
[7] = test system: Pseudomonas amygdali pv. lachrymans; assay: Fungicidal activity against Pseudomonas syringae pv. lachrymans in cucumber plant two seed leaves stage assessed as control efficacy from disease indices at 500 ug/mL at 18 to 30 degC and above 80%RH relative to control; conditions: read-out: GI; in short: as §3
[8] = test system: Corynespora cassiicola; assay: Fungicidal activity against Corynespora cassiicola in cucumber plant two seed leaves stage assessed as control efficacy from disease indices at 500 ug/mL at 18 to 30 degC and above 80%RH relative to control; conditions: read-out: GI; in short: as §3
[9] = test system: Echinochloa crus-galli; assay: Herbicidal activity against Echinochloa crus-galli (barnyard grass) assessed as inhibition of seedling growth at 10 ug/mL at 28 degC; in short: as §1

| Structure (SMILES) | inhibition at 100 µg/mL [1] [%] | inhibition at 10 µg/mL [2] [%] | inhibition at 100 µg/mL [3] [%] | inhibition of growth at 500 µg/mL [4] [%] | inhibition of growth at 500 µg/mL [5] [%] | inhibition of growth at 500 µg/mL [6] [%] | inhibition of growth at 500 µg/mL [7] [%] | inhibition of growth at 500 µg/mL [8] [%] | inhibition at 10 µg/mL [9] [%] |
| --- | --- | --- | --- | --- | --- | --- | --- | --- | --- |
| FC(F)(F)c1nn(CN2CCN(c3ncccn3)CC2)c(=S)n1/N=C/c1ccccc1 | 0 | 49.2 | 66.8 | 41.7 | 66.3 | 37.1 | 55.8 | 56.2 | 0 |
| Fc1ccccc1/C=N/n1c(C(F)(F)F)nn(CN2CCN(c3ncccn3)CC2)c1=S | 15.3 | 70.8 | 74.5 | 47.3 | 64.9 | 61.3 | 45.4 | 40.3 | 9.9 |
| COc1ccc(/C=N/n2c(C(F)(F)F)nn(CN3CCN(c4ncccn4)CC3)c2=S)cc1 | 18.6 | 53.5 | 78.8 | 75.3 | 79.5 | 73.4 | 68.1 | 73.4 | 0 |
| Cc1ccnc(N2CCN(Cn3nc(C(F)(F)F)n(/N=C/c4ccccc4)c3=S)CC2)n1 | 15.3 | 0 | 12.5 | 36.8 | 78.6 | 62.4 | 20.4 | 49.2 | 8.7 |
